In ChEMBL document CHEMBL1155216, “A direct synthesis of 5,6-dihydroindolo[2,1-a]isoquinolines that exhibit immunosuppressive activity” (Bioorg Med Chem Lett, 2009):
Calls of active or inactive are those of the source. No cut-off for these calls is given here.

Tests used:
[1] = test system: Splenocyte; assay: Immunosuppressive activity in influenza virus A/PR/8/34-H1N1 infected mouse splenocytes assessed as reduction of IL-10 level at 0.5 mg/ml after 96 hrs by ELISA; format: functional, cell-based
Procedure, shortened: (§1)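 Spleen cells from mice taken 7 days after influenza infection; RBCs lysed with ammonium chloride, washed in HBSS, 5 × 10⁶ cells/ml in AIM-V. Restimulated with virus, compounds at 0.5 mg/ml final, triplicate, 37 °C, 5% CO₂. Supernatants collected at 48 h for IL-2 and IFN-γ and at 96 h for IL-10. Sandwich ELISA, TMB readout, four-parameter standard-curve fit.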

[2] = test system: Splenocyte; assay: Immunosuppressive activity in influenza virus A/PR/8/34-H1N1 infected mouse splenocytes assessed as reduction of IFN-gamma level at 0.5 mg/ml after 48 hrs by ELISA; format: functional, cell-based; procedure, shortened: as §1
[3] = test system: Splenocyte; assay: Immunosuppressive activity in influenza virus A/PR/8/34-H1N1 infected mouse splenocytes assessed as reduction of IL-2 level at 0.5 mg/ml after 48 hrs by ELISA; format: functional, cell-based; procedure, shortened: as §1
[4] = Cytotoxicity against mouse splenocytes assessed as cell viability after 48 hrs by MTS assay; format: cell-based; details: splenocyte
Procedure, shortened: (§2)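 Spleen cells from non-infected mice, no stimulus added, cultured at 5 × 10⁶ cells/ml in AIM-V medium (1.25 × 10⁵ cells/well) with each compound for the stated time at 37 °C, 5% CO₂, humidified. MTS plus phenazine ethosulfate then added and incubated 3 h more. Absorbance read at 490 nm. Viability compared against vehicle control.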

[5] = Cytotoxicity against mouse splenocytes assessed as cell viability after 24 hrs by MTS assay; format: cell-based; details: splenocyte; procedure, shortened: as §2
[6] = Cytotoxicity against mouse splenocytes assessed as cell viability after 72 hrs by MTS assay; format: cell-based; details: splenocyte; procedure, shortened: as §2

Row | SMILES | Activity [1] | Activity [2] | Activity [3] | Activity [4] | Activity [5] | Activity [6]
1 | c1ccc2c(c1)CCn1c-2cc2ccccc21 | Active | Active | Active |  |  | 
2 | COc1cc2c(cc1OC)-c1cc3cc(OC)c(OC)cc3n1CC2 | Active | Active | Active | Toxic | Toxic | Toxic
3 | FC(F)(F)c1ccc2cc3n(c2c1)CCc1ccccc1-3 | Active | Active | Active | Non-toxic | Toxic | Non-toxic
4 | COc1cccc2cc3n(c12)CCc1ccccc1-3 | Active | Active | Active | Toxic | Toxic | Toxic
5 | COc1cc2c(cc1OC)-c1cc3ccc(C(F)(F)F)cc3n1CC2 | Active | Active | Active | Non-toxic | Toxic | Non-toxic
6 | COc1cc2c(cc1OC)-c1cc3cc(C(F)(F)F)ccc3n1CC2 | Active | Active | Active | Toxic | Toxic | Toxic
7 | FC(F)(F)c1ccc2c(c1)cc1n2CCc2ccccc2-1 | Active | Active | Active | Non-toxic | Non-toxic | Non-toxic
8 | COc1cc2c(cc1OC)-c1cc3cccc(OC)c3n1CC2 | Active | Active | Active |  |  | 
9 | COc1cc2c(cc1OC)-c1cc3ccccc3n1CC2 | Active | Active | Active | Toxic | Toxic | Toxic
10 | COc1cc2cc3n(c2cc1OC)CCc1ccccc1-3 | Active | Active | Active | Toxic | Toxic | Toxic
